Series [1] has as its target endogenous PD-L1 on MDAMB231 and H226 cells (human (endogenous in MDAMB231 and H226)) (UniProt Q9NZQ7).
In series [2] the target is recombinant human PD-L1(B7-H1)-His-tag protein (human) (UniProt Q9NZQ7). Kind of series: AlphaScreen or HTRF. On the technique in general: In Alpha technology, singlet oxygen from a donor bead excites a nearby acceptor bead.
The test system of series [3] is hPD-L1 tumors. Kind of series: Ex vivo biodistribution, hPD-L1 xenografts. Particulars: co-injected with 50 µg blocking dose of WL12. The series is classed as in vivo, NSG mice. The method in brief: (§1)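 Female NSG mice (6–8 weeks) bearing subcutaneous CHO/hPD-L1 and parental CHO tumours received radiotracer iv in saline (from 5% DMSO/Tween 20 stock). For blocking, it was coinjected with 50 µg unmodified peptide. Mice were dissected at 10, 60 and 120 min (n = 4 per time point). Blood, tumours and tissues were weighed and gamma-counted with triplicate radioactive standards. Values are %ID/g, mean ± SEM, compared by unpaired two-tailed t test.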

Series [4] can be described thus: Ex vivo biodistribution, hPD-L1 xenografts. The series is classed as in vivo, NSG mice. The note with it: female, NSG, mouse, hPD-L1 tumor (xenograft), iv, 740 kBq, total radioactivity. The method in brief: as §1
Series [5] deals with hPD-L1, CHO, MDAMB231, SUM149, H226, and H1155 cells. Kind of series: [^18F]FPy-WL12 in vitro uptake assay. The note with it: blocking with 1 µM unmodified WL12; 1 hour at 37°C. The series is classed as cell-based. In outline: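 Cells were lifted with non-enzymatic dissociation buffer. 1 × 10⁶ cells in PBS with 2 mM EDTA and 1% FBS were incubated with 1 µCi radiotracer for 1 h at 37°C, washed three times with cold PBS, and bound activity was gamma-counted. CHO-hPD-L1 cells were kept in F-12K/10% FBS with 2 mg/mL G418. SUM149 cells were grown in Ham's F-12/5% FBS with insulin and hydrocortisone. Runs were in triplicate, repeated three times.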

Series [6] in a line: Ex vivo biodistribution, MDAMB231 xenografts. The series is classed as in vivo, NSG mice. The note with it: female, NSG, mouse, MDAMB231 tumor (xenograft), iv, 740 kBq, total radioactivity. In outline: (§2)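 Female NSG mice (6–8 weeks) with subcutaneous xenografts got 740 kBq radiotracer in 200 µL iv. The radiotracer was reconstituted in saline with 5% DMSO and Tween 20, then diluted in saline. Mice were killed at 120 min (MDAMB231 also 60 min, plus a group coinjected with 50 µg unmodified peptide). Blood, tumour and tissues were weighed and gamma-counted with triplicate standards. %ID/g reported as mean ± SEM.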

Series [7] can be described thus: Ex vivo biodistribution, SUM149 xenografts. The series is classed as in vivo, NSG mice. The note with it: female, NSG, mouse, SUM149 tumor (xenograft), iv, 740 kBq, total radioactivity. The method in brief: as §2
The nature of series [8]: Ex vivo biodistribution, H226 xenografts. Particulars: female, NSG, mouse, H226 tumor (xenograft), iv, 740 kBq, total radioactivity. The series is classed as in vivo, NSG mice. In outline:
as §2

Series [9] in a line: Ex vivo biodistribution, normal tissues. The series is classed as in vivo, NSG mice. Particulars: at all the time points (10, 60, 120 minutes); blocking dose had minimal effect. The method in brief: as §1

Results on four compounds are retold here after PMC6563393 (Molecular Imaging, 2019).

One may read the IC50 as the concentration at which inhibition is half-maximal. What is called Ki is a dissociation constant, usually derived from enzyme kinetics or from competition with a known ligand. As a reminder, the tissue uptake is the share of the injected amount in each gram of the tissue.

The compound “[^18F]FPy-WL12, radiotracer (WL12 acylated with 6-[^18F]fluoronicotinate) (peptide)” yielded a tumor uptake in MDAMB231 xenografts at 120 minutes, ex vivo biodistribution in series [1] of 2.15 %ID/g.
On to “WL12, PD-L1-binding peptide (14-amino acid cyclic peptide)”, for which, in series [2], the IC50 is 26.4 nM and the Ki came to 12.3 nM.
For `CCCC[C@H]1C(=O)N(C)[C@@H](CCCC)C(=O)N[C@@H](CCCNC(=O)c2ccc(F)nc2)C(=O)N[C@H](C(=O)NCC(N)=O)CSCC(=O)N[C@@H](Cc2ccc(O)cc2)C(=O)N(C)[C@@H](C)C(=O)N[C@@H](CC(N)=O)C(=O)N2CCC[C@H]2C(=O)N[C@@H](Cc2c[nH]cn2)C(=O)N[C@@H](CC(C)C)C(=O)N2C[C@H](O)C[C@H]2C(=O)N[C@@H](Cc2c[nH]c3ccccc23)C(=O)N[C@@H](CO)C(=O)N[C@@H](Cc2cn(C)c3ccccc23)C(=O)N1C` [[^18F]FPy-WL12], in series [3], the “reduction in the uptake in hPD-L1 tumors by blocking dose” value is 85%. Also, the tissue uptake at 1 h in [4] worked out at 7.16 ± 1.67 %ID/g. Moreover, the “[^18F]FPy-WL12 uptake in cells coincubated with unmodified WL12” value in [5] is “significantly reduced”. For the same compound, the tissue uptake at 2 h in series [6] was determined as 2.15 ± 0.1 %ID/g; in series [7], 1.43 ± 0.11 %ID/g; in [8] it was 2.77 ± 0.31 %ID/g. Moreover, the “accumulation in liver and kidneys” value in [9] is “high”.
For the compound “^19FPy-WL12, nonradioactive analog of the radiotracer (WL12 acylated with 6-fluoronicotinate) (peptide)”, in [2], the IC50 was determined as 31.7 nM and the Ki came out at 14.8 nM.
